Source: ChEMBL document CHEMBL1795280, “Design, synthesis and activity of a potent, selective series of N-aryl pyridinone inhibitors of p38 kinase” (Bioorg Med Chem Lett, 2011)
Activity calls are given as the source filed them. No cut-off for these calls is given here.

Assays:
[1] = biological target: T1, Mitogen-activated protein kinase 14 (Homo sapiens, UniProt Q16539); experiment: Inhibition of p38alpha assessed as phosphorylation of […] after 60 mins by fluorescence assay
In short: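 Cascade assay in which activated p38α (6 pM final) activates unactivated MK2 (1 nM), which phosphorylates FITC-labelled Hsp27 peptide (1 nM) with […]. Inhibitor 0.2–10,000 nM. Room temperature, 60 min, EDTA quench. Phospho-peptide quantified by Caliper LabChip; IC50.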

[2] = Metabolic stability in rat liver microsomes assessed as compound remaining at 2 uM after 45 mins by LC/MS analysis; format: ADME, Microsome; settings: read-out: Stability
[3] = tested on: Rattus norvegicus; experiment: Antiinflammatory activity in Lewis rat assessed as inhibition of LPS-induced TNFalpha production at 5 mg/kg, po administered 4 hrs before LPS challenge by ELISA; format: functional
In short: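 Adult male Lewis rats (225–250 g), fasted 18 h with free access to water. Compound or vehicle given by oral gavage (1 mL). LPS (E. coli 0111:B4) given 1 mg/kg i.v. in saline 2, 4 or 6 h later. Serum taken by cardiac puncture 90 min after LPS. TNFα quantified against a recombinant rat TNF standard curve with a four-parameter fit. Two vehicle groups per experiment, three experiments.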

[4] = Metabolic stability in human liver microsomes assessed as compound remaining at 2 uM after 45 mins by LC/MS analysis; format: ADME, Microsome; settings: read-out: Stability
[5] = tested on: PBMC; experiment: Antiinflammatory activity in human PBMC assessed as inhibition of LPS-induced TNFalpha production treated 1 hr before LPS challenge measured after 18 hrs; format: functional, cell-based
In short: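 PBMCs isolated by Ficoll from heparinized blood of two healthy donors, in DMEM with 5% endotoxin-free FBS, 2.5 × 10⁵ cells/well. Pretreated 1 h with compound (0.0001–25 µM range), then stimulated 18 h with 22 ng/ml LPS. Final DMSO 0.25%. Secreted TNFα measured by MSD; IC50 reported.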

[6] = biological target: Tyrosine-protein kinase ZAP-70 (Homo sapiens) (UniProt P43403); experiment: Inhibition of ZAP70 at 10 uM
[7] = biological target: Interleukin-1 receptor-associated kinase 4 (Homo sapiens) (UniProt Q9NWZ3); experiment: Inhibition of IRAK4 at 10 uM
[8] = biological target: Rho-associated protein kinase 2 (Homo sapiens) (UniProt O75116); experiment: Inhibition of ROCK2 at 10 uM
[9] = biological target: Tyrosine-protein kinase JAK3 (Homo sapiens) (UniProt P52333); experiment: Inhibition of JAK3 at 10 uM
[10] = biological target: Aurora kinase A (Homo sapiens) (UniProt O14965); experiment: Inhibition of AURKA at 10 uM
[11] = biological target: Mitogen-activated protein kinase 12 (Homo sapiens) (UniProt P53778); experiment: Inhibition of p38-gamma at 10 uM
[12] = biological target: Inhibitor of nuclear factor kappa-B kinase subunit beta (Homo sapiens) (UniProt O14920); experiment: Inhibition of IKK-beta at 10 uM
[13] = biological target: Mitogen-activated protein kinase 3 (Homo sapiens) (UniProt P27361); experiment: Inhibition of ERK1 at 10 uM
[14] = biological target: Cyclin-dependent kinase 2 (Homo sapiens) (UniProt P24941); experiment: Inhibition of CDK2 at 10 uM
[15] = Bioavailability in Sprague-Dawley rat po as suspension; settings: in vivo
[16] = biological target: Dual specificity mitogen-activated protein kinase kinase 1 (Homo sapiens) (UniProt Q02750); experiment: Inhibition of MEK1 at 10 uM
[17] = Solubility of the compound; format: physicochemical
[18] = biological target: Mitogen-activated protein kinase 13 (Homo sapiens) (UniProt O15264); experiment: Inhibition of p38delta at 10 uM
[19] = Clearance in iv and po dosed Sprague-Dawley rat; format: ADME, organism-based; settings: in vivo
[20] = Bioavailability in Sprague-Dawley rat at 5 mg/kg, po; format: ADME, organism-based; settings: in vivo
[21] = biological target: Vascular endothelial growth factor receptor 2 (Homo sapiens) (UniProt P35968); experiment: Inhibition of VEGFR2 at 10 uM
[22] = biological target: High affinity nerve growth factor receptor (Homo sapiens) (UniProt P04629); experiment: Inhibition of TRKA at 10 uM
[23] = Inhibition of JNK at 10 uM
[24] = biological target: Tyrosine-protein kinase Lck (Homo sapiens) (UniProt P06239); experiment: Inhibition of LCK at 10 uM
[25] = biological target: Tyrosine-protein kinase JAK1 (Homo sapiens) (UniProt P23458); experiment: Inhibition of JAK1 at 10 uM
[26] = Inhibition of PDGFR at 10 uM
[27] = biological target: Non-receptor tyrosine-protein kinase TYK2 (Homo sapiens) (UniProt P29597); experiment: Inhibition of TYK2 at 10 uM
[28] = biological target: Tyrosine-protein kinase JAK2 (Homo sapiens) (UniProt O60674); experiment: Inhibition of JAK2 at 10 uM
[29] = biological target: T1, Mitogen-activated protein kinase 14; experiment: Inhibition of p38alpha at 10 uM
[30] = biological target: MAP kinase-activated protein kinase 2 (Homo sapiens) (UniProt P49137); experiment: Inhibition of MK2 at 10 uM
[31] = biological target: Rho-associated protein kinase 1 (Homo sapiens) (UniProt Q13464); experiment: Inhibition of ROCK1 at 10 uM
[32] = biological target: RAF proto-oncogene serine/threonine-protein kinase (Homo sapiens) (UniProt P04049); experiment: Inhibition of c-RAF at 10 uM
[33] = tested on: Rattus norvegicus; experiment: Antiarthritic activity in Lewis rat assessed as inhibition of streptococal cell wall-induced increase of paw volume at 60 mg/kg, po qd for 10 days administered 10 days after streptococal cell wall challenge by displacement plethysmometer analysis; format: functional; settings: 240 h
In short: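 Female Lewis rats given intraperitoneal group A streptococcal cell wall peptidoglycan-polysaccharide ([…] bodyweight). Only animals developing the acute phase were treated. Oral gavage (0.5 mL) daily from day 10 to day 21 post-SCW, with methylcellulose/Tween 20 vehicle as comparison. Four to eight animals per group, two paw volumes per animal. Paw volume measured on day 21 by water displacement plethysmometer.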

[34] = biological target: Epidermal growth factor receptor (Homo sapiens) (UniProt P00533); experiment: Inhibition of EGFR at 10 uM
[35] = Half life in iv and po dosed Sprague-Dawley rat; format: ADME, organism-based; settings: in vivo
[36] = biological target: Mitogen-activated protein kinase 11 (Homo sapiens) (UniProt Q15759); experiment: Inhibition of p38beta at 10 uM
[37] = biological target: Serine/threonine-protein kinase mTOR (Homo sapiens) (UniProt P42345); experiment: Inhibition of mTOR at 10 uM
[38] = biological target: Tyrosine-protein kinase BTK (Homo sapiens) (UniProt Q06187); experiment: Inhibition of BTK at 10 uM
[39] = biological target: Vascular endothelial growth factor receptor 1 (Homo sapiens) (UniProt P17948); experiment: Inhibition of FLT1 at 10 uM

T1 sequence (Q16539 whole entry): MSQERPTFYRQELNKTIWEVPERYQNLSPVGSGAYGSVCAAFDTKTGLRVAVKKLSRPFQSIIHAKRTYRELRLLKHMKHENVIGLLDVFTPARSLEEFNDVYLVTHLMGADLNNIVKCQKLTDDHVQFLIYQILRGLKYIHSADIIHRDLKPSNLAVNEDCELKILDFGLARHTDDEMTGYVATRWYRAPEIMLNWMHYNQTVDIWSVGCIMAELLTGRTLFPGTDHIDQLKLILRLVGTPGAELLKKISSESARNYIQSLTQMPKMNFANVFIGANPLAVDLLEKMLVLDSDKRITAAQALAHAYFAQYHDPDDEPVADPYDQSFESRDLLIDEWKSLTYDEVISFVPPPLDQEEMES
Sequence of Mitogen-activated protein kinase 11 (Homo sapiens) (Q15759 whole entry): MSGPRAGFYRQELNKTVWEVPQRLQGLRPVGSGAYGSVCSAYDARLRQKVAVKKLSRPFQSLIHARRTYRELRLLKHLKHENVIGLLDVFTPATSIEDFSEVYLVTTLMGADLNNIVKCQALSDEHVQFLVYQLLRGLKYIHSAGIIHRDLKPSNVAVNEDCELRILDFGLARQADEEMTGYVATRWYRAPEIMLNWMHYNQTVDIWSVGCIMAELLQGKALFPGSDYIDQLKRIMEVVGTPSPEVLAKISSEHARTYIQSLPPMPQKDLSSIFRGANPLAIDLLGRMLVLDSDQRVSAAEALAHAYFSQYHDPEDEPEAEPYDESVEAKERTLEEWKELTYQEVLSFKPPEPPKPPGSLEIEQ
Sequence of Tyrosine-protein kinase JAK1 (Homo sapiens) (P23458 whole entry): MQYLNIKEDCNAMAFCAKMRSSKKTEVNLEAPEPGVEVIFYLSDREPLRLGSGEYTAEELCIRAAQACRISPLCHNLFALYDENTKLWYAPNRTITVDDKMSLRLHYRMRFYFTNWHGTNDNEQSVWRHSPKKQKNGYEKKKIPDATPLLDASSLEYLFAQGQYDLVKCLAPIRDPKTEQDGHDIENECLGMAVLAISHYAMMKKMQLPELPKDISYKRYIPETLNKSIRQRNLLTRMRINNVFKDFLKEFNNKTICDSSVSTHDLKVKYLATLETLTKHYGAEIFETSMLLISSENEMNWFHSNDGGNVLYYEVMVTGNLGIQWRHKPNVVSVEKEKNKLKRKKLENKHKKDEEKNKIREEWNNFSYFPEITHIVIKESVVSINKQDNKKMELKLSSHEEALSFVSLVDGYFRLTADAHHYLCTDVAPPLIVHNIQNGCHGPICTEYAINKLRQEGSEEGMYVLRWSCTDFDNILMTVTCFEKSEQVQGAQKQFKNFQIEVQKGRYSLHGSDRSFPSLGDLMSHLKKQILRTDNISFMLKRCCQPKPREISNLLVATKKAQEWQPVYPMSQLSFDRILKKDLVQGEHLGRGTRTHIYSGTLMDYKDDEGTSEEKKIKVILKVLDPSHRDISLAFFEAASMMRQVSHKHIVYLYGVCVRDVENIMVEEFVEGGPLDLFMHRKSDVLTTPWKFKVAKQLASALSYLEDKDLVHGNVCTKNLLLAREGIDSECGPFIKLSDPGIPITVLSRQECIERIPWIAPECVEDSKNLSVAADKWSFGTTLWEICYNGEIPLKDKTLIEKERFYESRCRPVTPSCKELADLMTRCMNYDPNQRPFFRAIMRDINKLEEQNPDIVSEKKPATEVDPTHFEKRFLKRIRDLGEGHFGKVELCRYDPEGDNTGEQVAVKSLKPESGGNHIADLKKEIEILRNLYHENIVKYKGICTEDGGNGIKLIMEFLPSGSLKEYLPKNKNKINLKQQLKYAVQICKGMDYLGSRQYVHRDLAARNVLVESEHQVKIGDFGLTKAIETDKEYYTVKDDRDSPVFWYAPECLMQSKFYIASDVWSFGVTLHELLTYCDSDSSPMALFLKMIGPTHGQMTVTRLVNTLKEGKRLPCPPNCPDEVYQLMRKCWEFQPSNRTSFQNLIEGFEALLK
Sequence of Rho-associated protein kinase 1 (Homo sapiens) (Q13464 2-1354 limits assumed): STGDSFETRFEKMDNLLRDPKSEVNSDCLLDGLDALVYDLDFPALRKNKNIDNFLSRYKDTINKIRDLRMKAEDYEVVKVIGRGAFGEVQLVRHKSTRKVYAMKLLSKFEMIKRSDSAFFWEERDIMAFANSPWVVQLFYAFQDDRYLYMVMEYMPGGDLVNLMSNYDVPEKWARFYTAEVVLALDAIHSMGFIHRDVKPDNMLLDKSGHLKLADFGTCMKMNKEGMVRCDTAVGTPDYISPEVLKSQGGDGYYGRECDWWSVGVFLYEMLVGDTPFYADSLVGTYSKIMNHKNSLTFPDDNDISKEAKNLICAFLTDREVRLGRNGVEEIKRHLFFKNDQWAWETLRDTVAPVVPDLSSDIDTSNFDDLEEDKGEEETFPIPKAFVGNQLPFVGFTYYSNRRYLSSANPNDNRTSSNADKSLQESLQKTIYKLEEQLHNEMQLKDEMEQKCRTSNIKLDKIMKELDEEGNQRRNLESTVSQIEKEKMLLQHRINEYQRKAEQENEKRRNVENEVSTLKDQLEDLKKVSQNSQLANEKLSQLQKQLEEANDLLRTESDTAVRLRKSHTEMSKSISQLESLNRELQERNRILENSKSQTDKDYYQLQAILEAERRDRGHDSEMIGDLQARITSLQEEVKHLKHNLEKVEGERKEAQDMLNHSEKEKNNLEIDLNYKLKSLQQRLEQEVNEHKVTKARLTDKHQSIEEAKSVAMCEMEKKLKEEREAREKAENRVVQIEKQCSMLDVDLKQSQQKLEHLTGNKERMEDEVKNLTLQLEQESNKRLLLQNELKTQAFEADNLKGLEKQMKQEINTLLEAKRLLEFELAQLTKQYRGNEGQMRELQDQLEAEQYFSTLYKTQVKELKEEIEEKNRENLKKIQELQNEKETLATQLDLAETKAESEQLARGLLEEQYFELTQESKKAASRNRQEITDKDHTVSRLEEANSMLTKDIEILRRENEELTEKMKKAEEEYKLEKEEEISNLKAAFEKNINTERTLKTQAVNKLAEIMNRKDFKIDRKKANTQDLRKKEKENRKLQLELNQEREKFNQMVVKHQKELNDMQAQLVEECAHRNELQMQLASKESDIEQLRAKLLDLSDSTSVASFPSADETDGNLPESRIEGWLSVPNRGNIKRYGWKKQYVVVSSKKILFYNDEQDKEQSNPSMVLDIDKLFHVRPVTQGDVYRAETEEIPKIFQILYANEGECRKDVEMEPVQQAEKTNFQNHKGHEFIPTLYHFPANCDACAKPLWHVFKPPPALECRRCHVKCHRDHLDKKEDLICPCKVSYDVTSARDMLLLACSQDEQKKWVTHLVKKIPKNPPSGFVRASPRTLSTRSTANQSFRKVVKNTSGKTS
Sequence of Tyrosine-protein kinase JAK3 (Homo sapiens) (P52333 whole entry): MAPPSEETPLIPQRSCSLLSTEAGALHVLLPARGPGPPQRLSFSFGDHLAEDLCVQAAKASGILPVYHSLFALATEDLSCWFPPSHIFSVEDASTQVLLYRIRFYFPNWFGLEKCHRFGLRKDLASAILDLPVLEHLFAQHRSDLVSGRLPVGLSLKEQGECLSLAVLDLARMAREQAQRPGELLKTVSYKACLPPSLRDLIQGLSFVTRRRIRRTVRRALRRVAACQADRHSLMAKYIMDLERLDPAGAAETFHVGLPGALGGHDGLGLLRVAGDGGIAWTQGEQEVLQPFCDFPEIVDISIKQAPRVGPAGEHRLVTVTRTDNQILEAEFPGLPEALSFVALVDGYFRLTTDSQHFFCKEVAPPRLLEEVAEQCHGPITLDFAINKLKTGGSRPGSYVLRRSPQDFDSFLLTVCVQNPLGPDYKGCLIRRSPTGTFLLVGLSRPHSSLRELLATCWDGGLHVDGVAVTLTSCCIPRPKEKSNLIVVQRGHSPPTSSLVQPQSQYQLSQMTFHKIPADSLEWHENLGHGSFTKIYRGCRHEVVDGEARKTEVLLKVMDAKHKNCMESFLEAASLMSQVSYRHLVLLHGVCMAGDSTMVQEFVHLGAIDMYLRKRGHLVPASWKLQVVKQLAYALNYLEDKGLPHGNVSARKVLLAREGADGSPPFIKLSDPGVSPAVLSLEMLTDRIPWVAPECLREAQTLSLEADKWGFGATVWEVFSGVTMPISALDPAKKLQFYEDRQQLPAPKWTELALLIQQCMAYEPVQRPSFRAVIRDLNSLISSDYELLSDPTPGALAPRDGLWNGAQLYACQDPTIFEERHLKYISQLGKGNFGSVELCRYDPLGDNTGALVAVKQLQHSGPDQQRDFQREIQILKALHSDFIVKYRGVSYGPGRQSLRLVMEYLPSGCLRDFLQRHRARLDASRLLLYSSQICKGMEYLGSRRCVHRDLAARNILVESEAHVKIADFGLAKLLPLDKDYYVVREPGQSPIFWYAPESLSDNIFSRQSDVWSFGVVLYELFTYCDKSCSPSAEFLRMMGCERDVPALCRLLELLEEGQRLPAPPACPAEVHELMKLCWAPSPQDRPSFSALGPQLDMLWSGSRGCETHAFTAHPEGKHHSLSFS
Sequence of Tyrosine-protein kinase ZAP-70 (Homo sapiens) (P43403 whole entry): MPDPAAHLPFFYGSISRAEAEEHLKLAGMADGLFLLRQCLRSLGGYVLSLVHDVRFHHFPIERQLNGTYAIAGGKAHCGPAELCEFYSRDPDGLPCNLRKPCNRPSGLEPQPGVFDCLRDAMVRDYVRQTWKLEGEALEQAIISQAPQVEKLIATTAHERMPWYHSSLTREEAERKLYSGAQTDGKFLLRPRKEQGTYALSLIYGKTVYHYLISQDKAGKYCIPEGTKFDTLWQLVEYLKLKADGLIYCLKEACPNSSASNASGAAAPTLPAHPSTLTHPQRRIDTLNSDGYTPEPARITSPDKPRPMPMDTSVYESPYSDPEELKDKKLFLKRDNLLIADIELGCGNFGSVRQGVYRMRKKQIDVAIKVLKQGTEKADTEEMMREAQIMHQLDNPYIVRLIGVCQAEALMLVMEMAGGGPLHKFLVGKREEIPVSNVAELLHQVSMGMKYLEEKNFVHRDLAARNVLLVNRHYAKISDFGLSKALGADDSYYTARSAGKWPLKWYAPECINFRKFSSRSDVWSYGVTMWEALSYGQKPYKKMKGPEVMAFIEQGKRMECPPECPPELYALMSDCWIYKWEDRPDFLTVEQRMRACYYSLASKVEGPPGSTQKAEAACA

In the case of `Cc1cc(OCc2ccc(F)cc2F)c(Br)c(=O)n1-c1c(F)cc(O)cc1F`, the IC50 [1] is reported as 15 nM.
`Cc1cc(OCc2ccc(F)cc2F)c(Br)c(=O)n1-c1c(F)cc(N(C)C)cc1F` gave an IC50 [1] of 8 nM.
`Cc1cc(OCc2ccccc2)c(Br)c(=O)n1-c1c(Cl)cccc1Cl` gave an IC50 [1] of 30 nM.
Compound `Cc1cc(OCc2ccc(F)cc2F)c(Br)c(=O)n1-c1c(Cl)cccc1Cl` has an IC50 [1] of 1 nM.
`Cc1cc(OCc2ccc(F)cc2F)c(Br)c(=O)n1-c1ccc(C(=O)N(C)C)cc1` gave an IC50 [1] of 746 nM.
Work on `Cc1cc(OCc2ccc(F)cc2F)c(Br)c(=O)n1-c1cccc(CNC(=O)CO)c1` yielded an IC50 [1] of 175 nM.
With `Cc1cc(OCc2ccc(F)cc2F)c(Br)c(=O)n1-c1c(F)cc(OCC(N)=O)cc1F` the IC50 [1] was 3 nM.
Work on `Cc1cc(OCc2ccc(F)cc2F)c(Br)c(=O)n1-c1c(F)cc(N2CCN(C)CC2)cc1F` yielded an IC50 [1] of 14 nM.
`Cc1cc(OCc2ccc(F)cc2F)c(Br)c(=O)n1-c1cccc(CNC(=O)CN)c1` gave an IC50 [1] of 261 nM.
In the case of `O=c1c(Br)c(OCc2ccc(F)cc2F)cc(CN2CCOCC2)n1-c1c(F)cccc1F`, the IC50 [1] is reported as 9 nM.
Work on `Cc1cc(OCc2ccc(F)cc2F)c(Br)c(=O)n1-c1cccc(C(=O)N(C)C)c1` yielded an IC50 [1] of 102 nM.
For `Cc1cc(OCc2ccc(F)cc2F)c(Br)c(=O)n1-c1ccc(CNC(=O)CO)cc1`, the remaining at 0.75 h, 2 µM [2] was 83%, the IC50 [1] was 20 nM and the inhibition in vivo at 5 mg/kg [3] was 43%. The remaining at 0.75 h, 2 µM [4] was 88% and the IC50 [5] was 91 nM.
`CNC(=O)c1ccc(-n2c(C)cc(OCc3ccc(F)cc3F)c(Br)c2=O)cc1` showed an IC50 [1] of 126 nM.
For `Cc1cc(OCc2ccc(F)cc2F)c(Br)c(=O)n1-c1cccc(C(N)=O)c1`, the inhibition [6] was < 50%, the inhibition [7] was < 50% and the inhibition [8] was < 50%. For the same compound, the inhibition [9] was < 50%, the inhibition [10] was < 50% and the inhibition [11] was < 50%. For the same compound, the inhibition [12] was < 50%, the remaining at 0.75 h, 2 µM [2] was 97% and the inhibition [13] was < 50%. For the same compound, the inhibition [14] was < 50%, the bioavailability [15] was 7% and the IC50 [1] was 12 nM. For the same compound, the inhibition [16] was < 50%, the solubility [17] was < 10 µg/mL and the inhibition [18] was < 50%. The clearance [19] was 9.34 mL/min/kg, the bioavailability [20] was 93% and the inhibition [21] was < 50%. For the same compound, the inhibition in vivo at 5 mg/kg [3] was 89%, the inhibition [22] was < 50% and the inhibition [23] was < 50%. The inhibition [24] was < 50%, the inhibition [25] was < 50% and the inhibition [26] was < 50%. The inhibition [27] was < 50%, the remaining at 0.75 h, 2 µM [4] was 100% and the inhibition [28] was < 50%. The IC50 [5] was 64 nM, the inhibition [29] was “Active” and the inhibition [30] was < 50%. For the same compound, the inhibition [31] was < 50%, the inhibition [32] was < 50% and the inhibition in vivo at 60 mg/kg [33] was 40%. For the same compound, the inhibition [34] was < 50%, the half-life [35] was 3.4 h and the inhibition [36] was “Active”. The inhibition [37] was < 50%, the inhibition [38] was < 50% and the inhibition [39] was < 50%.
